# Bioassay records deposited in PubChem BioAssay by several laboratories.
# MT stabilize HCS: microtubule stabilizers in HeLa cells, primary screen, imaging, high-content imaging; HeLa tubulin immunostaining HCS, 24 h; share of cells brighter than vehicle mean+2SD; % tubulin-high responders, % at 10 µM; actives 0.83% (n = 200,000); AID 2205, 2009;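 active = plate Z-score above 3 for both tubulin-high and condensed-nucleus cell shares, with cell loss under 80%, at 10 µM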;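 also: anti alpha tubulin signal scored within the nucleus-defined area of each cell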
# Dynein transport: inhibitors of GR-EGFP nuclear translocation, primary screen, dynein cargo transport inhibitor project, imaging, high-content, 3617.4 mouse cells. test concentration mostly 20 µM; stimulated with dexamethasone, 1 µM; stronger effect = lower value. z-score, hits read low. actives 0.47% (n = 220,000). AID 1381, 2008;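 active = plate z-score of nuclear minus cytoplasmic receptor signal below a set negative limit, without overly bright fluorescence or cell loss, cut at about -3.5 in these data, passing the limit was not always enough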;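 also: z-score of nuclear minus cytoplasmic ring GR-EGFP intensity difference per well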
#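 Buffer or medium: Induction medium lacking tetracycline, stripped serum | Also added: Dexamethasone agonist, 1.0 µM final, for 30 min | Timing: 48 h induction, 1 h compound, 30 min dex at 37 °C | Detection: Formaldehyde fixation, Hoechst nuclear stain, 10x automated fluorescence imaging | Measure: Nuclear versus cytoplasmic GR-EGFP signal, averaged per well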
# HSV augment: enhancers of HSV replication in host cells, fold increase, host cell viability; HSV replication augmentation in cells; maximum fold increase; AID 1956, 2009; actives 0.005% (n = 220,000); in the data active = maximum fold increase above about 1.5; tested in PC3 cells
# bCat nuc transl: modulators of beta-catenin nuclear translocation, primary screen, imaging, HeLa cells, immunofluorescence, high-content | nuclear translocation activity, % at 5 µM | actives 0.3% (n = 190,000);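 active = nuclear translocation activity above 50% at 5 µM, with a well cell count of 50 or more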;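 also: per-cell ratio of nuclear to cytoplasmic median beta-catenin stain intensity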
#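 Technique: fluorescence imaging of beta-catenin antibody stain plus DAPI / Material: human HeLa cell line / Incubation: compound treatment 24 h, 37°C, 5% CO2 / Read-out basis: % activation of per-cell nuclear versus cytoplasmic median beta-catenin signal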
# Lmaj promast: Leishmania major promastigote growth inhibition, primary screen | actives 9% (n = 200,000) | inhibition, % at 10 µM | AID 1063, 2008 | Leishmania major promastigotes, resazurin fluorescence viability; in the data active = inhibition above about 50%;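 also: promastigotes grown with compound for 44 hours at 28 °C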
# Numbers stand for hits; 0 = inactive; - = no result shown. Most compounds without a hit are left out; they make up all but 8.9% or so of the library.
SMILES,MT stabilize HCS,Dynein transport,HSV augment,bCat nuc transl,Lmaj promast
O=C(NNc1ccccc1)C(CCO)C(=O)NNc1ccccc1,0,0,0,0,76
O=C(NC12CC3CC(CC(C3)C1)C2)N1CCN(C2CCCCC2)CC1,0,0,0,0,85.3
O=C(CCl)Nc1ccccc1Sc1ccccc1,0,0,0,-,54
COC(=O)[C@H](C)NC(=O)NCCC1=CCCCC1,-,0,0,0,-
O=C(NC1CCN(C(=O)N2c3ccccc3Sc3ccccc32)CC1)c1ccco1,13,0,0,0,0
COc1ccccc1-n1c(-c2ccccc2)c[n+]2c1CCc1ccccc1-2,0,0,0,0,100.5
O=C1COc2ccc(C(=O)CSc3ccccc3C(=O)O)cc2N1,-,0,0,0,-
COc1ccc(S(=O)(=O)N2CCOCC2)c(Cl)c1Cl,0,0,0,0,0
CCC(=O)Nc1nnc(SCCN2CCOCC2)s1,0,0,0,0,0
COc1ccccc1-c1ccc(SCc2cccc(C)c2)nn1,0,0,0,0,99
CC1(C)CC(=O)C2=C(C1)NC(=O)CC2c1cc2c(cc1Br)OCO2 (stereo not given),0,0,0,0,0
COc1cc(/C=C/c2ccc(O)cc2)cc(OC)c1,-,-,0,0,-
Cn1nc(C(=O)Nc2ccc(S(=O)(=O)N3CCCC3)cc2)ccc1=O,0,0,0,0,0
COc1ccc(OC)c(NC(=S)N2CCN(Cc3ccccc3)CC2)c1,0,0,0,0,0
CCN(CC)S(=O)(=O)c1ccc(/C=C/C(=O)OCC#N)cc1,0,0,0,0,0
CCOC(=O)C(C)(C)N(Cc1cccc(C)c1)S(=O)(=O)c1cccc([N+](=O)[O-])c1,0,0,0,0,0
COc1cc(C(C[N+](=O)[O-])c2c(N)n(C)c(=O)n(C)c2=O)ccc1O (stereo not given),0,0,0,0,73
O=C(/C=C/c1ccc(Cl)cc1)Nc1ccc(CN2CCOCC2)cc1,0,0,0,0,82.4
COc1cccc(N=Nc2c(N)[nH][nH]c2=O)c1,0,0,0,0,0
Cc1c(C(=O)O)[nH]c2c1C(=O)CC(c1ccccc1)C2 (stereo not given),0,0,0,0,0
COC(=O)Nc1nc2c(s1)CCCC2,0,0,0,-,0
CCOC(=O)C1(CCOc2ccccc2)CCN(Cc2ccc3c(c2)OCCO3)CC1,0,0,0,0,85.9
Cc1ccc2nc(/C(C#N)=C\c3cc(O)ccc3[N+](=O)[O-])[nH]c2c1,0,0,0,0,0
COc1ccc(NC(=O)N(Cc2cc3ccc(OC)cc3[nH]c2=O)CC2CCCO2)cc1 (stereo not given),12.7,0,0,0,0
CC(O)CC(C(=O)NNc1ccccc1)C(=O)NNc1ccccc1 (stereo not given),0,0,0,0,63
SMILES,MT stabilize HCS,Dynein transport,HSV augment,bCat nuc transl,Lmaj promast
Cc1cccc(OCCCC(=O)Nc2ccc(Br)cc2)c1,0,0,0,0,0
COc1ccc(NC(=O)c2c(NC(=O)CCC(=O)O)sc(-c3ccccc3)c2C)cc1,0,0,0,0,0
Cc1cc(N2CCCC2)nc2ccc(NC(=S)NCCCN3CCC(C)CC3)cc12,0,0,0,0,100.2
Cc1cc(C)c(S(=O)(=O)Nc2cc(SCC(=O)O)c(O)c3ccccc23)cc1C,0,0,0,0,99
O=C(NC1CCCCC1)N1CCCCCCC1,0,0,0,0,0
CCn1c(SC)nnc1-c1nnc(SC)n1CC,0,0,0,-,0
COc1cccc(/C=C/C(=O)OCC(=O)c2ccc3c(c2)NC(=O)CO3)c1OC,0,0,0,0,0
CCc1ccc(NC(=O)COC(=O)c2ccc(Cl)c(S(=O)(=O)N3CCCCCC3)c2)cc1,0,0,0,0,63
CCN(CC(O)CON=C1c2ccccc2-c2ccccc21)S(=O)(=O)c1ccc(C)cc1 (stereo not given),0,0,0,0,100.0
Cc1cc(=O)[nH]c(SC(C(=O)O)c2ccccc2)n1 (stereo not given),0,0,0,-,73
CC(C)(C)NC(=O)CSc1nc2ccc(NC(=O)CSc3nnc(N)s3)cc2s1,0,0,0,0,71
Cc1ccc(CC(=O)c2ccc(Cl)cc2)cc1,-,0,0,0,-
O=C(c1n[nH]c(=O)c2ccccc12)N1CCN(c2ccccc2)CC1,0,0,0,0,0
COc1ccccc1-c1cc(C(=O)Nc2cc(C)nn2-c2ccccc2)no1,47,0,0,0,0
COC(=O)C1=C(C)N(C(C)C)C(=O)C1(NC(=O)C1CCCCC1)C(F)(F)F (stereo not given),0,0,0,0,0
CCOC(=O)C1=C(c2ccccc2)Nc2ncnn2C1c1ccc(O)cc1 (stereo not given),-,0,0,0,-
O=C(Cn1cc(C(F)(F)F)ccc1=O)N/N=C/c1ccc(O)cc1,-,0,0,0,-
CCOc1ccc2nc(NC(=O)CCn3cccc3)sc2c1,0,0,0,0,0
Cc1ccc2c(c1)C1CN(C)CCC1N2C(=O)c1ccccc1NS(=O)(=O)c1ccc(F)cc1 (stereo not given),0,0,0,0,0
Cc1sc2ncnc(OCC(=O)Nc3ccc4c(c3)OCCO4)c2c1C,0,0,-,0,0
O=C(NCC(c1cccnc1)N1CCN(c2ccc(F)cc2)CC1)OCc1ccccc1 (stereo not given),0,0,0,-,99
CCOc1ccccc1NC1=CC(=O)CC(c2ccccc2)C1 (stereo not given),25,0,0,0,0
Nc1cc(Cl)nc(N/N=C/c2c(O)ccc3ccccc23)n1,0,0,0,0,91.0
CC1=CC2=NC(=O)/C(=C\c3cccn3CCOc3cccc(C)c3)C(=N)N2O1,0,0,0,0,0
COC(=O)c1cc(=O)n(Cc2ccc(F)cc2)c(=NCc2ccc(F)cc2)s1,0,0,0,0,0
SMILES,MT stabilize HCS,Dynein transport,HSV augment,bCat nuc transl,Lmaj promast
CCOc1ccc(C(=O)Nc2nnc(C(C)C)s2)cc1OCC,0,0,0,-,86.5
O=P(OC1CCCCC1)(OC1CCCCC1)C(O)c1ccc(Cl)cc1Cl (stereo not given),0,0,0,0,52
COc1ccc(/C=C/c2nc3ccccc3n2Cc2ccccc2OC)cc1,0,0,0,0,65
CCCCC(=O)Nc1ccc(NC(=O)c2cccs2)cn1,0,0,0,-,83
CCCC1=C(C(=O)OCC)C(/C=C/c2ccccc2)n2ncnc2N1 (stereo not given),45,0,0,-,0
CC(=O)Nc1ccc(C(=O)OCC(=O)NCc2ccc(Cl)cc2)cc1,32,0,0,50,0
CC1CCN(S(=O)(=O)c2cc(C(=O)N3CCN(c4ncccn4)CC3)ccc2Br)CC1,0,0,0,0,85
Cc1ccc(NC(=O)CSc2nc3ccccc3c(=O)n2CCCN2CCCCC2)cc1Cl,0,0,0,-,101
Nc1c2c(nc3ccc(Br)cc13)N(Cc1ccccc1)CC2,0,0,0,0,94
CC(C)(C)c1ccc(C(=O)NC(=S)Nc2nc3c(s2)CCCC3)cc1,0,0,0,-,67.4
CCOc1cc(CNc2ccc3cn[nH]c3c2)ccc1OC,0,0,0,-,79
COc1ccc(-c2cn3cc(C(F)(F)F)cc(Cl)c3n2)cc1,16,0,0,0,0
